Experimental data as given in article PMC9044819 (RSC Advances, 2021).
Values joined by “and” are separate entries in the source; they are usually repeats but may differ in a detail not shown here. Equal entries are not always repeated. Where two headings read alike, the source gives them in different places.

Experiments:
Human VEGFR-2 = Human VEGFR-2 (Homo sapiens, UniProt P35968); assay: In vitro VEGFR-2 assay; format: biochemical
MCF-7 = assay: cells; format: cell-based, human
HepG-2 = assay: MTT anti-proliferative assay, HepG-2; format: cell-based, human
primary rat hepatocytes = assay: In vitro cytotoxicity against normal hepatic cells; format: cell-based; details: HepG-2 vs primary rat hepatocytes
HepG-2 cells = assay: Cell cycle analysis; format: cell-based, human; details: HepG-2, 17b 2.3 μM
BAX = assay: Western blot, BAX expression in HepG-2; format: cell-based, human
Summary of the method: (§1)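 HepG-2 cells exposed 24 h to test compound at 2.3 μM, then probed by western blot for BAX, Bcl-2, active caspase-9 and active caspase-3. Each band is normalized to β-actin and expressed relative to control, and the BAX/Bcl-2 ratio is also tabulated. Values are mean ± SEM of three independent experiments, with significance flagged at p < 0.05, 0.01 and 0.001.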

Bcl-2 = assay: Western blot, Bcl-2 expression in HepG-2; format: cell-based, human
Summary of the method: as §1

caspase-9 = assay: Western blot, active caspase-9 in HepG-2; format: cell-based, human
Summary of the method: as §1

caspase-3 = assay: Western blot, active caspase-3 in HepG-2; format: cell-based, human
Summary of the method: as §1

BAX/Bcl-2 ratio = assay: Western blot, BAX/Bcl-2 ratio in HepG-2; format: cell-based, human; details: HepG-2 treated 24 h, 2.3 μM; control 1.00; mean ± SEM
Summary of the method: as §1

[1] = HepG-2 treated 24 h, 2.3 μM, control 1.00, mean ± SEM

Human VEGFR-2, sequence (P35968 20-1356): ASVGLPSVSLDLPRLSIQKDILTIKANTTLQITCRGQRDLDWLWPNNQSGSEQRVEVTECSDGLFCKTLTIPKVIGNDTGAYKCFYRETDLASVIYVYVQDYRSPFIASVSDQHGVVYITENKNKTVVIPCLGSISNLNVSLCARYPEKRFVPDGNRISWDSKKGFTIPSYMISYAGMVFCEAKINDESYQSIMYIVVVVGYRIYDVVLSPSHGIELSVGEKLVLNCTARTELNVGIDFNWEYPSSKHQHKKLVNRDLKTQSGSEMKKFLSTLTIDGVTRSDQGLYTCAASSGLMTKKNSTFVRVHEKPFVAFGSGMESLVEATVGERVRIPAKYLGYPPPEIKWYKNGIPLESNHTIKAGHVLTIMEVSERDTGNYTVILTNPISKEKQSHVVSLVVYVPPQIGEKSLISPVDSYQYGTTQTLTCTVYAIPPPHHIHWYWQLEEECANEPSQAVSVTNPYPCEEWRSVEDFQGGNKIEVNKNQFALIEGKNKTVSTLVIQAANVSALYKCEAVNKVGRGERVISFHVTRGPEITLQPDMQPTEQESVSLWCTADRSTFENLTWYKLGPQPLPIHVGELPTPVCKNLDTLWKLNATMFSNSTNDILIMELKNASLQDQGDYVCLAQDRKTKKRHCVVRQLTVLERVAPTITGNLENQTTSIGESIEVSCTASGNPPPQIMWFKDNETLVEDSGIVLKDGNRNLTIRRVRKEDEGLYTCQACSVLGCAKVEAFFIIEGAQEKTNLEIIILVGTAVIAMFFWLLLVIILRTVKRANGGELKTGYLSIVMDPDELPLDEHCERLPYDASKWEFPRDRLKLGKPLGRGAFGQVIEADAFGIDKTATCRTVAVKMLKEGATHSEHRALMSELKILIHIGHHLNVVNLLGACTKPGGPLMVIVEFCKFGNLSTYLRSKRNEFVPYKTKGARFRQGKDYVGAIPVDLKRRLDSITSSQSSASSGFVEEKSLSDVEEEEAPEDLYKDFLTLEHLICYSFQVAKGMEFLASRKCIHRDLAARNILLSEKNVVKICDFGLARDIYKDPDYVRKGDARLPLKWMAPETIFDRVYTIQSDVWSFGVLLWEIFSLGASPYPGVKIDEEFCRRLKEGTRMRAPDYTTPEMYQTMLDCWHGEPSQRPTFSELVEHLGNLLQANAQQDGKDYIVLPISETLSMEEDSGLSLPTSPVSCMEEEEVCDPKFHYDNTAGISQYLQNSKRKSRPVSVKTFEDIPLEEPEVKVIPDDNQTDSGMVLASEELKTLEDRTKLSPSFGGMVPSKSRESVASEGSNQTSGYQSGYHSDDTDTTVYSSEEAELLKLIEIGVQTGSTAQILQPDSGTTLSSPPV

CCCCNC(=O)c1ccc(NC(=O)CSc2nc3ccccc3nc2C)cc1 [Compound 15a, N-Butyl-4-(2-((3-methylquinoxalin-2-yl)thio)acetamido)benzamide]
IC50 (Human VEGFR-2): 23.1 ± 0.8 nM

Cc1nc2ccccc2nc1SCC(=O)Nc1ccc(C(=O)Nc2cccc(Cl)c2)cc1 [Compound 15b, N-(3-Chlorophenyl)-4-(2-((3-methylquinoxalin-2-yl)thio)acetamido)benzamide]
IC50 (Human VEGFR-2): 3.4 ± 0.2 nM

Cc1nc2ccccc2nc1SCC(=O)Nc1ccc(C(=O)Nc2ccc(O)cc2)cc1 [Compound 15c, N-(4-Hydroxyphenyl)-4-(2-((3-methylquinoxalin-2-yl)thio)acetamido)benzamide]
IC50 (Human VEGFR-2): 27.8 ± 1.2 nM

Cc1nc2ccccc2nc1SCC(=O)Nc1ccc(C(=O)Nc2ccc([N+](=O)[O-])cc2O)cc1 [Compound 15d, N-(2-Hydroxy-4-nitrophenyl)-4-(2-((3-methylquinoxalin-2-yl)thio)acetamido)benzamide]
IC50 (Human VEGFR-2): 31.5 ± 1.3 nM

Cc1nc2ccccc2nc1SCC(=O)Nc1ccc(C(=O)NNC(=O)c2ccccc2O)cc1 [Compound 16, N-(4-(2-(2-Hydroxybenzoyl)hydrazine-1-carbonyl)phenyl)-2-((3-methylquinoxalin-2-yl)thio)acetamide]
IC50 (Human VEGFR-2): 18.5 ± 0.8 nM

CCCCNC(=O)c1ccc(NC(=O)Cn2c(=O)c(C)nc3ccccc32)cc1 [Compound 17a, N-Butyl-4-(2-(3-methyl-2-oxoquinoxalin-1(2H)-yl)acetamido)benzamide]
IC50 (Human VEGFR-2): 11.2 ± 0.4 nM

Cc1nc2ccccc2n(CC(=O)Nc2ccc(C(=O)Nc3cccc(Cl)c3)cc2)c1=O [Compound 17b, N-(3-Chlorophenyl)-4-(2-(3-methyl-2-oxoquinoxalin-1(2H)-yl)acetamido)benzamide]
IC50 (MCF-7; read-out: MCF-7 (IC50), MTT, mean ± S.D. of three experiments): 2.8 ± 0.2 µM
IC50 (HepG-2; read-out: HepG-2 (IC50), MTT, mean ± S.D. of three experiments): 2.3 ± 0.2 µM
cytotoxic activity against cancer HepG-2 cell line more than against normal hepatic cells (primary rat hepatocytes): 10 fold
Cell cycle analysis (%) % G1 (HepG-2 cells): 40.03 ± 2.82 %
Cell cycle analysis (%) % G2/M (HepG-2 cells): 30.38% and 30.38 ± 2.93 %
Cell cycle analysis (%) % S (HepG-2 cells): 28.31 ± 1.01%
Cell cycle analysis (%) % Sub-G1 (HepG-2 cells): 1.27 ± 0.17%
boost of BAX level (BAX; HepG-2, 2.3 μM): approximately 4 fold
Protein expression (normalized to β-actin) BAX (BAX; [1]): 4.21 ± 0.60
downregulation of Bcl-2 level (Bcl-2; HepG-2, 2.3 μM): around 3 fold
Protein expression (normalized to β-actin) Bcl-2 (Bcl-2; [1]): 0.32 ± 0.04
increase of caspase-9 level compared to control cells (caspase-9; HepG-2, 2.3 μM): 1.74 fold
Protein expression (normalized to β-actin) Caspases-9 (caspase-9; [1]): 1.74 ± 0.20
increase of caspase-3 level compared to control cells (caspase-3; HepG-2, 2.3 μM): 1.8 fold
Protein expression (normalized to β-actin) Caspases-3 (caspase-3; [1]): 1.85 ± 0.26
Protein expression (normalized to β-actin) BAX/Bcl-2 ratio (BAX/Bcl-2 ratio): 9.30 ± 2.66

Cc1nc2ccccc2n(CC(=O)Nc2ccc(C(=O)Nc3ccc(O)cc3)cc2)c1=O [Compound 17c, N-(4-Hydroxyphenyl)-4-(2-(3-methyl-2-oxoquinoxalin-1(2H)-yl)acetamido)benzamide]
IC50 (Human VEGFR-2): 13.9 ± 0.5 nM

Cc1nc2ccccc2n(CC(=O)Nc2ccc(C(=O)Nc3ccc([N+](=O)[O-])cc3O)cc2)c1=O [Compound 17d, N-(2-Hydroxy-4-nitrophenyl)-4-(2-(3-methyl-2-oxoquinoxalin-1(2H)-yl)acetamido)benzamide]
IC50 (MCF-7; Homo sapiens, MCF7, read-out: MCF-7 (IC50, μM)): 35.2 ± 1.6 µM
IC50 (HepG-2; Homo sapiens, HepG2, read-out: HepG-2 (IC50, μM)): 22.4 ± 1.3 µM
IC50 (Human VEGFR-2): 11.2 ± 0.3 nM

Cc1nc2ccccc2n(CC(=O)Nc2ccc(C(=O)NNC(=O)c3ccccc3O)cc2)c1=O [Compound 18, N-(4-(2-(2-Hydroxybenzoyl)hydrazine-1-carbonyl)phenyl)-2-(3-methyl-2-oxoquinoxalin-1(2H)-yl)acetamide]
IC50 (Human VEGFR-2): 11.2 ± 0.2 nM

CNC(=O)c1cc(Oc2ccc(NC(=O)Nc3ccc(Cl)c(C(F)(F)F)c3)cc2)ccn1 [Sorafenib, sorafenib, reference compound]
cytotoxic activity against cancer HepG-2 cell line more than against normal hepatic cells (primary rat hepatocytes): 11 fold
